Screening data: PubChem, several laboratories
T cruzi repl: T. cruzi replication inhibition. T. cruzi beta-gal in NIH3T3, luminescence, 90 h. inhibition, % (test concentration not listed). 300,000 compounds, 1.4% hits;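 active = mean inhibition across valid replicates above about 55%, limit read from the data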;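 note: signal also drops with host cell toxicity which is not excluded here; 0% = plate median of DMSO wells and 100% = zero luminescence signal; higher percent means less beta-gal luminescence so fewer parasites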
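Incubation – ≥90 h infection period, 3 h prior cell attachment · System – NIH/3T3 fibroblasts plus reporter T. cruzi · Doses – compound pinned at 50 nL/well, DMSO · Read-out basis – percent inhibition of parasite-derived β-gal signal · Signal – luminescent β-galactosidase signal after 60 min lysis · Also added – 5000 T. cruzi trypomastigotes/well · Medium – Low-serum DMEM with 2% FBS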
CHOP inh: CHOP inhibition in unfolded protein response; CHO-K1 CHOP-promoter luciferase, tunicamycin-induced, 15-18 h; inhibition, % at 10 µM; 220,000 compounds, 3.8% hits; AID 2732;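 active = compounds that reduced the stress-induced luciferase reporter signal by more than about 70% of percent inhibition, limit read from the data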;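 note: 0% = tunicamycin plus vehicle and 100% = wells without tunicamycin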
UPR XBP1 act: adaptive UPR (XBP1) activation | AID 463104 | activation, % at 20 µM | 330,000 compounds, 0.33% hits | CHO-XBP1 luciferase reporter, IRE1-XBP1 UPR activation, luminescence; percent of tunicamycin response, DMSO as zero;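 active = versus positive control, 20 µM dose yields 30% or more activation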;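 note: 100% = tunicamycin at 10 µg/mL and 0% = DMSO only wells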
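Material – CHO cell line with stable XBP1 luciferase reporter · Buffer or medium – F12 plus 10% FBS · Compound – single point, 20 µM final compound, 1% DMSO · Schedule – 16-18 h cell attachment at 37 °C, then 6 h compound exposure · Signal – Steady-Glo luminescence read · Benchmarks – high control tunicamycin 10 µg/mL final, low control DMSO vehicle only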
L major viab: Leishmania major promastigote growth inhibition | Leishmania major promastigotes, resazurin fluorescence viability | inhibition, % at 10 µM | 200,000 compounds, 9% hits; in the data active = inhibition above about 50%;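 note: promastigotes grown with compound for 44 hours at 28 °C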
Dynein transport: blocks dynein driven cargo transport along microtubules | 3617.4 mouse cells, GR-EGFP nuclear translocation imaging; test concentration mostly 20 µM; stimulated with dexamethasone, 1 µM; stronger effect = lower value | z-score, hits read low | 220,000 compounds, 0.47% hits | AID 1381;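 active = plate z-score of nuclear minus cytoplasmic receptor signal below a set negative limit, without overly bright fluorescence or cell loss, cut at about -3.5 in these data, passing the limit was not always enough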;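 note: z-score of nuclear minus cytoplasmic ring GR-EGFP intensity difference per well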
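medium = tetracycline-free induction medium containing charcoal-stripped FBS | probe or stimulus = dexamethasone, 1.0 µM final | timing = 48 h induction, then 1 h compound, then 30 min agonist, 37 °C | detection = automated 10x imaging of fixed Hoechst-stained cells | read-out basis = nuclear versus cytoplasmic GR-EGFP signal, averaged per well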
UPR CHOP act: apoptotic UPR (CHOP) activation; CHO-CHOP luciferase reporter, luminescence; percent of tunicamycin response over DMSO baseline; activation, % at 10 µM; 330,000 compounds, 0.34% hits;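 active = at 10 µM dose, activation of 40% or more, normalized to positive control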;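 note: 100% = tunicamycin at 10 µg/mL and 0% = DMSO alone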
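Dosing – one dose, 10 µM in 0.5% DMSO · System – CHO-CHOP cells, stable luciferase reporter of PERK-eIF2a-CHOP signalling · Input – 500 cells/well · Control set – tunicamycin 10 µg/mL final as positive, DMSO-only wells as negative · Timing – 6 h compound treatment, 37 °C · Measure – % activation vs tunicamycin · Technique – luminescence read with Steady-Glo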
* hit, by the source's call. This is one part of a sample in which hits are shown more often than they occur.

How did C=CCNCCCOc1ccc(C)cc1Br do in these assays?
T cruzi repl: 18.0; CHOP inh: 0.7; UPR XBP1 act: -0.6; L major viab: 93.5*; Dynein transport: 1.89; UPR CHOP act: 3.5

Results for CC(C)(C)C1CCC(C(=O)Nc2ccc(N3CCOCC3)cc2N2CCOCC2)CC1 (configuration not stated) ?
UPR XBP1 act: -0.7; UPR CHOP act: 1.7

Results for Cc1ccc(-c2ccc(S(=O)(=O)NCc3ccco3)cc2)cc1 ?
T cruzi repl: 12.4; CHOP inh: 75.0*; UPR XBP1 act: -0.5; L major viab: -2.9; Dynein transport: -1.07; UPR CHOP act: 3.5

What do the screens show for `CC(C)NC(=O)C1CCN(C2CCN(C(=O)c3scc4c3CCCC4)CC2)CC1`?
T cruzi repl: 8.6; CHOP inh: 8.6; UPR XBP1 act: 1.0; L major viab: 52.4*; Dynein transport: -0.476; UPR CHOP act: -2.3

What do the screens show for `O=C(COC(=O)/C=C/c1ccccc1)NC1CCCCC1`?
UPR XBP1 act: -1.3; UPR CHOP act: -0.6

How did O=C(CSc1nc(-c2ccco2)cc(C(F)(F)F)n1)NCCc1ccccc1 do in these assays?
T cruzi repl: 21.7; CHOP inh: 57.3; UPR XBP1 act: -3.6; L major viab: 5.5; Dynein transport: -0.113; UPR CHOP act: -0.5

Results for CCOc1ccc(/C=C/C(=O)c2ccccc2)cc1OC ?
T cruzi repl: -3.9; CHOP inh: -27.0; UPR XBP1 act: -1.7; L major viab: 99.4*; Dynein transport: -2.44; UPR CHOP act: 7.3

How did COc1cccc(/C=C/C(=O)c2c(O)cc(C)oc2=O)c1O do in these assays?
T cruzi repl: -11.6; CHOP inh: 46.8; UPR XBP1 act: 2.5; L major viab: 96.6*; Dynein transport: -1.7; UPR CHOP act: 25.5

What do the screens show for `COc1ccc(C2=CSC3=NNC4(CCCCC4)NN23)cc1`?
T cruzi repl: -2.1; CHOP inh: -17.5; UPR XBP1 act: 4.4; L major viab: 67.5*; Dynein transport: 0.965; UPR CHOP act: 3.0

What do the screens show for `CCc1c(C2(O)CCCCC2)[nH]c2ccc(C(F)(F)F)cc12`?
T cruzi repl: 9.9; UPR XBP1 act: 0.8; UPR CHOP act: -1.9

How did COc1ccc(/C=N/N2CCN(Cc3ccc(C)cc3)CC2)cc1Br do in these assays?
T cruzi repl: 27.1; UPR XBP1 act: -4.8; UPR CHOP act: -0.3

What do the screens show for `O=C(Nc1cc(S(=O)(=O)N2CCOCC2)ccc1N1CCCC1)c1ccc(Cl)cc1`?
UPR XBP1 act: 0.3; UPR CHOP act: 5.1

What do the screens show for `COc1cc(/C=C/C(=O)OCC(=O)N2c3ccccc3NC(=O)C2(C)C)cc(OC)c1OC`?
UPR XBP1 act: 1.7; UPR CHOP act: -1.5

How did Clc1ccc(-c2csc(N/N=C\c3cccnc3)n2)cc1 do in these assays?
T cruzi repl: 55.5*; CHOP inh: 69.7; UPR XBP1 act: 7.2; L major viab: -9.4; Dynein transport: -0.534; UPR CHOP act: 2.2

How did Cc1occc1C(=O)N=Nc1c(O)n(C)c2ccccc12 do in these assays?
T cruzi repl: -10.4; CHOP inh: 41.6; UPR XBP1 act: -1.9; L major viab: 70.7*; Dynein transport: -0.418; UPR CHOP act: 1.5

How did CCc1cccc(NC(=O)Cn2c(=O)oc3cc(S(=O)(=O)N4CCOCC4)ccc32)c1 do in these assays?
T cruzi repl: -6.9; CHOP inh: 44.4; UPR XBP1 act: -1.9; L major viab: -5.5; Dynein transport: -0.711; UPR CHOP act: 2.1

What do the screens show for `Cc1ccc(-n2c(C)cc(C=C3C(=O)CC(C)(C)CC3=O)c2C)cc1`?
T cruzi repl: -8.0; CHOP inh: -12.6; UPR XBP1 act: 1.3; L major viab: 98.2*; Dynein transport: 0.612; UPR CHOP act: 0.3
